From PubChem
Measles CPE: compounds protecting cells from measles virus cytopathic effect, primary screen, measles RdRp inhibitor project, single point, MLSMR library, absorbance; protection (pct of control), % at 4 µM; 1.5% of 140,000 active; Measles virus-infected cells, CPE protection; in the data active = protection mostly above about 24%, no sharp cut-off; inactive = mostly below about 26%
Yeast lifespan up: compounds extending yeast replicative lifespan, primary screen, S. cerevisiae, OD615 | 0.68% of 130,000 active | S. cerevisiae growth with nicotinamide; deaD strain in restrictive glucose medium | inhibition of the nicotinamide effect, % at 10 µM;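 active = inhibition above a set limit, placed 3 SD over the median of all compounds, cut at about 26% in these data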;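 also: 0% = nicotinamide-treated wells and 100% = cells grown without nicotinamide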
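assay system = DeaD-strain S. cerevisiae | measured by = absorbance at 615 nm | probe or stimulus = nicotinamide 1.5 mM | buffer or medium = CSMM-D glucose medium, restrictive | times = 48 h at 30 °C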
Yeast growth inh: growth inhibitors of yeast BB579 in restrictive medium, primary screen, yeast lifespan-shortening project, S. cerevisiae; 0.51% of 140,000 active; AID 804, 2007; inhibition, % at 10 µM; OD615, 48 h;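 active = inhibition above a set limit, 3 SD over the mean compound inhibition, cut at about 44% in these data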
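Assay system – yeast BB579 (DeaD) · Dosing – single compound dose of 10 µM, 0.25% DMSO final · Detection – OD615 turbidity measurement · Buffer or medium – CSMM-D restrictive synthetic medium containing dextrose (glucose) · Benchmarks – positive control amphotericin B 10 µg/mL · Incubation – 48 h exposure, 30 °C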
RAM inhibit: inhibitors of the yeast RAM network, primary screen, dse1pr::URA3 reporter, 5-FOA selection; inhibition, % at 50 µM; AID 868, 2007; S. cerevisiae dse1pr::URA3 reporter, 5-FOA growth OD615, 2 d; analog-sensitive cbk1-as2 kinase mutant strain; 1.8% of 190,000 active;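 active = inhibition above a set limit, 3 SD over mean compound inhibition, cut at about 8.4% in these data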;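 also: 0% = DMSO-only wells with no growth and 100% = 10 µM 1-NA-PP1 full growth; inhibition rescues growth on 5-FOA so higher OD means more RAM inhibition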
* = called active by the depositor; · = not tested or not shown. A selection: hits, their analogues and other compounds. The true share with any hit is near 3.6%.

SMILES | Measles CPE | Yeast lifespan up | Yeast growth inh | RAM inhibit
O=C(CCc1ccc(O)c(O)c1)NNC(=S)Nc1ccc(Br)cc1Cl | · | · | · | 0.6
O=C(COc1ccc(OCc2ccccc2)cc1)NN=C1CCCC1 | · | · | · | -1.5
Cc1ccc(NC(=O)c2ccc(N/N=C/c3cccc(O)c3)c([N+](=O)[O-])c2)cc1 | 3.3 | -10.6 | -12.4 | 9.0*
COCc1cc(C(C)=O)ccc1OCC(=O)Nc1ccc(NC(C)=O)cc1 | · | · | · | 1.9
Cc1ccc(C(=O)OCC(=O)NCc2cccs2)cc1S(=O)(=O)N1CCOCC1 | · | · | · | 2.6
O=C(COC(=O)c1ccc(Cl)c(S(=O)(=O)NCc2ccccc2)c1)NCC1CCCO1 (configuration not stated) | · | · | · | 0.5
COc1ccc(OC)c(C2C3=C(CC(C)(C)CC3=O)Nc3nnnn32)c1 (configuration not stated) | 31.2* | 1.8 | -17.9 | 1.9
COc1ccc(OCc2nnc(SCC(=O)c3c(N)n(C)c(=O)n(C)c3=O)n2-c2ccccc2F)cc1 | · | · | · | 11*
Nc1nnnn1/N=C/c1ccc(O)cc1 | 49.8* | -7.0 | -11.0 | 1.6
O=C1CCCC(=NCc2ccco2)C1 | 35.7* | 6.5 | -54.2 | -0.7
COc1ccc(NS(=O)(=O)c2cc(NC(=O)c3cc(=O)c4ccccc4o3)ccc2OC)cc1 | · | · | · | 9.6*
N#C/C(=C\c1cccnc1)c1nc2c(s1)CCCC2 | · | · | · | 2.1
O=C(Nc1ccccc1)C1=C[C@@H](c2ccccc2)C[C@@H](OCc2ccc(CO)cc2)O1 | · | · | · | 9.9*
CCOC(=O)C1=CN(Cc2ccc(OC)cc2)C=C(C(=O)OCC)C1c1cccs1 | · | · | · | 10.2*
CCn1c(SCC(N)=O)nc2sc3c(c2c1=O)CCCC3 | 3.5 | -6.2 | -58.0 | 3.0
CC(C)NC(=O)c1c(O)c2ccccc2[nH]c1=O | 16.6 | 3.1 | -1.5 | 1.1
CC1(C)CC(N(Cc2cccs2)C(=O)c2ccco2)CCO1 (configuration not stated) | 1.7 | -7.5 | -10.8 | 0.0
CCS(=O)(=O)c1ccc2oc(SCC(=O)NC3CCCC(C)C3C)nc2c1 (configuration not stated) | 18.7* | -7.6 | -20.5 | 1.6
Clc1ccc(N=c2ssnc2Cl)cc1 | 12.7 | · | 76.9* | -1.5
O=c1c2ccccc2nnn1Cc1ccccn1 | 63.0* | -9.3 | 13.0 | 0.0
CCCCCCCCCC(=O)NNC(=O)c1c(O)c2ccccc2n(CC)c1=O | · | · | · | 10.2*
Cc1cc2ccc(C)c(C)c2nc1SCC(=O)c1cccs1 | 31.9* | -7.2 | -71.7 | 8.6*
COC(=O)c1cc2occc2n1Cc1cccc(C)c1 | · | · | · | 1.2
COC(=O)c1ccc(CSc2nc3ccccc3c(=O)n2Cc2ccco2)o1 | 26.4 | -4.8 | -18.2 | 9.7*
Cc1cc(C(=O)Nc2ccc3c(c2)OCCO3)c(C)o1 | 4.9 | -24.8 | -35.7 | 0.1
SMILES | Measles CPE | Yeast lifespan up | Yeast growth inh | RAM inhibit
C/C(=N\NC(=S)NCc1ccccc1)c1ccc2c(c1)OCCO2 | · | · | · | 0.8
c1ccc2oc(-c3ccc(Nc4nc(N5CCCC5)nc(N5CCOCC5)n4)cc3)nc2c1 | · | · | · | 7.7
O=C(/C=C/c1ccc(Cl)c([N+](=O)[O-])c1)Nc1cccnc1 | 44.3* | -4.6 | -23.8 | 2.2
CCOC(=O)c1sc(NC(=O)CSc2nncn2C)nc1C | · | · | · | 3.4
CCOc1ccc(CC(=O)N2CCN=C2SC)cc1 | · | · | · | 0.6
COc1ccc(Nc2oc(COc3ccc(Cl)cc3)nc2C#N)cc1 | 10.0 | 34.1 | -49.0 | 3.5
Cn1c(CCCOc2ccc(Cl)cc2Cl)nnc1SCC(=O)Nc1ccc(F)c(Cl)c1 | 25.7 | 5.8 | -19.2 | 9.0*
O=C(CN(Cc1ccc(F)cc1)C(=O)c1ccco1)NCc1ccc(F)cc1 | 5.1 | -2.0 | -22.8 | 1.1
O=C(CCCCC(=O)NC1CCCC1)NC1CCCC1 | 16.1 | -0.4 | 7.2 | 0.0
Cc1c(C(=O)O)oc2c1C(=O)CC(C)(C)C2 | · | · | · | 1.6
Cc1cc(C)n2nc(C(=O)NCc3ccccc3)cc2n1 | 42.5* | -20.2 | -27.1 | 0.1
Cc1ccc(Cl)cc1Nc1nc(-c2sc(NC(=O)c3ccccc3)nc2C)cs1 | 3.7 | -4.2 | -84.0 | 9.3*
Cc1cnc(NC(=O)c2cccc(S(=O)(=O)N3CC(C)OC(C)C3)c2)s1 (configuration not stated) | · | · | · | 1.0
CCOC(=O)C1=C(C)NC2=C(C(=O)C(C(=O)OCC)C(c3ccco3)C2)C1c1ccccn1 (configuration not stated) | 49.6* | -10.8 | -4.8 | -0.3
CS(=O)(=O)Nc1cccc(C(=O)CC2(O)C(=O)Nc3ccccc32)c1 (configuration not stated) | 7.2 | 2.0 | 18.5 | -0.7
CCNC(=S)N1CCN(C(=O)C(Cc2ccccc2)NC(C)=O)CC1 (configuration not stated) | · | · | · | -0.4
Cc1cc(C)nc(SCc2cc(=O)c(OC(=O)c3ccc(Br)o3)co2)n1 | 22.5 | 48.9* | -41.5 | -0.9
CCCCOC(=O)n1c(=S)oc2cc(Cl)ccc21 | 6.0 | -22.5 | 97.7* | -0.7
Cc1ccccc1Nc1c(F)c(F)c(F)c(F)c1C(=O)O | · | · | · | 1.2
CCOC(=O)Nc1cc(C(=O)OC)ccc1C | 32.6* | -8.6 | -42.8 | 0.9
O=C1OC(/C=C/c2ccc(Cl)cc2Cl)=NC/1=C\c1cccs1 | 32.8 | 1.1 | -42.6 | 9.5*
C=CCN(c1ccccc1)S(=O)(=O)c1ccc(Cl)c(C(=O)OCC(=O)N(C)C2CCS(=O)(=O)C2)c1 (configuration not stated) | · | · | · | 4.1
CCOC(=O)C1=C(C)NC2=C(C(=O)C(C(=O)OCC)C(c3ccccc3OC)C2)C1c1ccccn1 (configuration not stated) | 3.9 | -20.8 | -23.4 | -0.8
O=C(Nc1nnc(-c2cccs2)o1)c1cc(-c2ccccc2)nc2ccccc12 | 3.5 | 16.0 | -16.4 | 3.0
Cc1ccc(N(CC(=O)NCCSCc2ccco2)S(=O)(=O)c2ccc(F)cc2)cc1 | · | · | · | 3.8
O=C(O)c1ccccc1Nc1ccc([N+](=O)[O-])cc1 | 82.6* | -4.5 | 95.2* | 0.7
O=C1C(=C2SCCCS2)CC/C1=C\c1ccc(F)cc1 | 43.6* | 2.1 | -43.9 | 8.1
O=C(O)C1CCC(Cn2c(SCc3cc(=O)n4cc(Cl)ccc4n3)nc3ccsc3c2=O)CC1 (configuration not stated) | · | · | · | 9.2*
Cc1cc(C(=O)CN2C(=O)NC3(CCCC3)C2=O)c(C)n1-c1ccc2c(c1)OCO2 | 12.2 | 3.7 | 13.5 | 0.8
